In data set [1] the test system is Mus musculus. In words: Mortality was determined in mice inoculated with B16 melanoma BL6 cells sc at a dose 600 mg/kg by peroral administration; 0/6. Particulars: route oral. The data set is classed as functional.
In data set [2] the test system is Mus musculus. Briefly: Mean tumor weight was determined in mice inoculated with B16 melanoma BL6 cells sc at a dose 100 mg/kg iv [IR (%) = (1-TWt/TWc)*100]. The class given is functional. The method in brief:
(§1)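 C57BL/6 mice (six per group) received subcutaneous B16 melanoma BL6 cells on day 0 and a single iv or oral dose on day 4. Tumors were excised and weighed on day 15. Inhibition rate IR (%) = (1 − mean treated tumor weight/mean control tumor weight) × 100.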

Data set [3] concerns Mus musculus. Briefly: Mortality was determined in mice inoculated with B16 melanoma BL6 cells sc at a dose 100 mg/kg by intravenous administration; 0/6. The class given is functional.
Data set [4] relates to Mus musculus. Briefly: Mean tumor weight was determined in mice inoculated with B16 melanoma BL6 cells sc at a dose 600 mg/kg po [IR (%) = (1-TWt/TWc)*100]. The data set is classed as functional. A digest of the protocol: as §1
Data set [5] deals with Mus musculus. In words: Maximum rate of body weight loss was determined in mice inoculated with B16 melanoma BL6 cells sc at a dose 600 mg/kg by peroral administration. The class given is functional. Particulars: route oral. A digest of the protocol: (§2)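 On day 0, B16 melanoma BL6 cells (cultured line) were implanted subcutaneously into C57BL/6 mice, six per group. A single iv or oral dose was given on day 4, and body weight was followed. BWLmax (%) is the maximum rate of body weight loss; a value below 0 means no loss.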

Data set [6] is described as follows: Solubility of compound in JP2 at pH 6.8 using UV assay. The data set is classed as physicochemical. Particulars: JP2, pH 6.8.
Data set [7] has as its system P388. In words: Cytotoxic activity against mouse leukemia P388 cell line. The data set is classed as functional. A digest of the protocol: (§3)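 Growth inhibition (IC50) of mouse leukemia P388 and human lung cancer PC-6 and PC-12 cells after 72 h continuous exposure to compound; IC50 taken as the concentration giving 50% growth inhibition.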
Data set [8] deals with PC-12. In words: Cytotoxic activity against human lung cancer PC-12 cell line.
Data set [9] concerns PC-6. In words: Cytotoxic activity against human lung cancer PC-6 cell line. The data set is classed as functional. A digest of the protocol:
as §3

Data set [10] in a line: Solubility of compound in JP1 at pH 1.2 using UV assay. The data set is classed as physicochemical. Particulars: JP1, pH 1.2.
Data set [11] is described as follows: Solubility in water using UV assay. The class given is physicochemical.
Data set [12] has as its system Mus musculus. Briefly: Maximum rate of body weight loss was determined in mice inoculated with B16 melanoma BL6 cells sc at a dose 100 mg/kg by intravenous administration. The class given is functional. The method in brief: as §2

Where only a bound is given, the exact number is not on record here.

As for `CC(=O)O[C@@]12CO[C@@H]1C[C@H](O)[C@@]1(C)C(=O)[C@H](O)C3=C(C)[C@@H](OC(=O)[C@H](O)[C@@H](NC(=O)OC(C)(C)C)c4ccccc4)C[C@@](O)([C@@H](OC(=O)c4ccccc4)[C@H]21)C3(C)C.O.O.O` [DOCETAXEL], the Mortality in data set [1] and in [3] was 0 in each case. Further, the IR in data set [2] was determined as 95.1%; in data set [4], 6.2%. Further, the BWLmax in [5] and in [12] was less than 0% throughout. Moreover, the solubility in data set [6], in data set [10] and in data set [11] was less than 4 µg/mL in each case. Also, the GI50 worked out at 0.78 ng/mL in [7], 14.9 ng/mL in data set [8] and 0.41 ng/mL in data set [9].

The values above are taken from ChEMBL document CHEMBL1136257, “New highly active taxoids from 9beta-dihydrobaccatin-9,10-acetals. Part 3” (Bioorg Med Chem Lett, 2003).
